# Wee1 degr inh: blocks degradation of human Wee1 kinase; reporter increase, % at 5 µM; HeLa Luc-Wee1K328M stability, luciferase luminescence; 100% = proteasome inhibitor MG132 effect; 1.2% of 220,000 active;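 active = activation above the mean of all tested compounds plus 3 SD, set per screening run, cut at about 8.8% in these data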;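 note: cells exposed to compound for 20 h before luminescence read; 0% = DMSO alone and 100% = MG132 at 30 µM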
# Target sequence (P30291 whole entry K328M): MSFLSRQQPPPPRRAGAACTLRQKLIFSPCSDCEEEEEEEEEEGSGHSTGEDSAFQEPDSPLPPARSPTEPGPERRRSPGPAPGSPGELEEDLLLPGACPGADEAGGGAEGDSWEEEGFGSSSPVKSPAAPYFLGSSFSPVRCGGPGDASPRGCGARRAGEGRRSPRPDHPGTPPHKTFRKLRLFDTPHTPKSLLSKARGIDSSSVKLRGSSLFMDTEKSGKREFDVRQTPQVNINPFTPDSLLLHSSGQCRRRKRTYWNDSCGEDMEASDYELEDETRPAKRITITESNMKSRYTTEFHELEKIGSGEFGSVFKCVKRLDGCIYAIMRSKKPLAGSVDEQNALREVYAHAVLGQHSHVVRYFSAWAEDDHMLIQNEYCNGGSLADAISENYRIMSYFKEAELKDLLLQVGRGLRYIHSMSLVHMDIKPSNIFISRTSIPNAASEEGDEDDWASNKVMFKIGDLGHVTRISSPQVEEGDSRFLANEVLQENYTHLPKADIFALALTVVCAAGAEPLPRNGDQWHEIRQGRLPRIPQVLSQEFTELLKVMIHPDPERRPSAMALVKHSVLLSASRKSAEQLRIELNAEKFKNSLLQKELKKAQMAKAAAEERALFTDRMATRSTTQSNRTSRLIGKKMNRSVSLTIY
# PKD1 kinase inh: inhibitors of human PKD1 kinase. Q15139. PKD1 kinase fluorescence polarization assay. inhibition, % (test concentration not listed). 0.056% of 200,000 active
# Arbovirus anti: antivirals against arbovirus infection; arbovirus infection cell-based antiviral screen; inhibition, % at 10 µM; 0.37% of 200,000 active; AID 1251; in the data active = inhibition above about 30%
# L major viab: inhibitors of Leishmania major promastigote growth; Leishmania major promastigotes, resazurin fluorescence viability; inhibition, % at 10 µM; 9% of 200,000 active;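 note: promastigotes grown with compound for 44 hours at 28 °C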
# Rad51 HR inh: Rad51 (human) homologous recombination inhibition; Q06609; hRad51 DNA strand exchange, fluorescence dequenching; inhibition, % at 10 µM; 0.085% of 200,000 active;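 active = inhibition above 40% at the single screening dose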;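 note: 0% = DMSO control wells and 100% = blanks with heterologous ssDNA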
#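 System: human Rad51 nucleoprotein filaments preassembled on unlabelled ssDNA. Reagent: labelled 47-mer dsDNA for strand exchange. Schedule: 30-min compound preincubation and 15-min exchange, both room temperature. Measured by: FRET fluorescence dequenching, excitation 485 nm, emission 520 nm. Read-out: Fluorescence-based percent inhibition, control- and blank-normalised. Benchmarks: plate controls and plate blanks.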
# CHOP inhibitor: inhibitors of CHOP induction in ER stress response; CHO-K1 CHOP-promoter luciferase, tunicamycin-induced, 15-18 h; inhibition, % at 10 µM; 3.8% of 220,000 active; AID 2732;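 active = compounds that reduced the stress-induced luciferase reporter signal by more than about 70% of percent inhibition, limit read from the data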;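 note: 0% = tunicamycin plus vehicle and 100% = wells without tunicamycin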
# Numbers without * were called inactive; i = inactive; x = no result shown. A selection: hits, their analogues and other compounds. The true share with any hit is near 12%. Cut-off read from the data, not from the text of the source, unless noted: active = inhibition above about 50%; inactive = the rest.
SMILES,Wee1 degr inh,PKD1 kinase inh,Arbovirus anti,L major viab,Rad51 HR inh,CHOP inhibitor
CN(C)CC1CCCCC1OC(=O)c1ccc(Br)cc1 (stereo not drawn),2,3,12,74*,-2,27
CN1CCN(c2nc(-c3ccncc3)nc3ccccc23)CC1,-3,-1,-17,100*,9,45
COc1ccccc1CNS(=O)(=O)N(C)C,-2,-1,4,-7,5,2
COC(C(=O)Nc1c(F)cccc1F)c1ccccc1 (stereo not drawn),1,-2,-2,3,-11,6
CC(=O)Nc1ccc(OCC(O)Cn2cnc3ccccc32)cc1 (stereo not drawn),-2,-6,9,3,-3,0
C=CCc1ccc(OCCCCN2CC(C)OC(C)C2)c(OC)c1 (stereo not drawn),3,-8,-7,98*,-3,-30
CCOC(=O)N1CCN(C(=O)CSc2ccc(-c3cccnc3)nn2)CC1,2,-4,-4,-1,-4,5
Cc1cc(/C=C2\SC(=O)N(CC(=O)Nc3ccccc3F)C2=O)c(C)n1C,2,-6,-17,-6,-5,85*
CCOCCCNC(=O)/C=C1\Sc2ccccc2N(Cc2ccccc2F)C1=O,1,-11,-3,10,5,-31
Cc1cc(=O)oc2ccc(OC(C)C(=O)O)cc12 (stereo not drawn),5,0,-2,1,-2,19
CCc1c(C(=O)Nc2ccc(OC)c(Cl)c2)[nH]c(C)c1C(C)=O,0,1,-4,24,-1,86*
CCc1ccc2[nH]c(=O)c(CN(Cc3ccccc3OC)C(=O)Nc3ccccc3OC)cc2c1,0,-5,-11,16,-7,71*
Nc1ccc(C(=O)N/N=C\c2cc(N=Nc3cccc4ccccc34)ccc2O)cc1,0,-8,-36,99*,0,66
CCN(CC)c1nc(Nc2ccc(Cl)cc2)nc(OCC#N)n1,-3,-8,-8,32,2,93*
CC(C)NCCCCOc1ccc(Br)cc1Cl,-4,-2,-33,99*,3,-1
O=C(CCN1C(=O)/C(=C/C=C/c2ccccc2)SC1=S)Nc1nccs1,2,-9,2,-10,x,61
CCOC(=O)C1(Cc2ccccc2)CCCN(Cc2ccncc2)C1 (stereo not drawn),-2,-4,6,6,7,10
ClC(Cl)c1nnc(-c2ccccc2)c(-c2c[nH]c3ccccc23)n1,4,13,2,3,3,80*
O=C(COC(=O)CCN1C(=O)/C(=C\C=C\c2ccccc2)SC1=S)Nc1ccc(Br)cc1,1,-2,-10,-7,-8,72*
CCn1c(-c2ccc(N)cc2)nc2ccccc21,5,4,-2,18,-1,34
COc1ccc(OC)c(N(CC(=O)Nc2ccc3c(c2)OCO3)S(=O)(=O)c2ccccc2)c1,3,-2,-7,100*,0,4
CCN(CC)c1ccc(/C=N/NC(=O)c2c(Cl)cnn2C)c(O)c1,-1,-8,-23,99*,x,59
c1ccc2c(-c3[nH]ncc3CNCCCn3ncc4ccccc43)cccc2c1,-1,0,-43,77*,28,37
O=C(NC(=S)Nc1ccc2c(c1)OCO2)c1ccccc1,6,1,-13,-4,12,-19
O=C1c2cccc3cccc(c23)C(=O)N1OS(=O)(=O)c1ccccc1,0,-10,-2,-3,-10,32
SMILES,Wee1 degr inh,PKD1 kinase inh,Arbovirus anti,L major viab,Rad51 HR inh,CHOP inhibitor
CCn1c(=NC(=O)C2COc3ccccc3O2)sc2c(OC)ccc(OC)c21 (stereo not drawn),-3,x,x,x,x,6
COCCNC(=O)c1c(N)n(-c2cccc(C)c2)c2nc3ccccc3nc12,-1,-14,0,35,-6,77*
COc1cc(CNCc2cccs2)ccc1OCC(=O)NC(C)(C)C,-1,6,4,89*,4,33
COc1ccc(OC)c(S(=O)(=O)Nc2cc(Cl)cc(Cl)c2)c1,0,0,5,5,-3,54
CCOc1ccc2nc(NC(=O)C3CCN(c4cnccn4)CC3)sc2c1,-1,1,-30,70*,9,24
COC(=O)Oc1ccc(/C=N/NC(=O)CSCc2ccc(Cl)cc2)cc1OC,4,4,-4,0,5,78*
CC(C)(C)c1ccc(S(=O)(=O)N2CCCCC2)cc1,3,-1,14,92*,2,45
O=C(NNC1CC(=O)N(c2ccc(Cl)cc2)C1=O)c1ccco1 (stereo not drawn),-1,3,11,-5,-1,5
Cc1ccc(C(=O)N2CCN(c3ccc([N+](=O)[O-])c(NCc4cccnc4)c3)CC2)cc1,-3,0,6,57*,14,53
Cc1ccn2c(Nc3ccccc3)c(-c3ccccn3)nc2c1,3,6,-19,101*,5,84*
COc1cc2nc(N3CCN(C(=O)OCc4ccccc4)C(C(=O)NC(C)(C)C)C3)nc(N)c2cc1OC (stereo not drawn),x,x,x,x,x,10
COc1cccc(Cn2cnc3c(NS(=O)(=O)c4ccc(Cl)cc4)c(C)c(C)cc32)c1,0,-3,5,50*,-2,44
COc1ccc(CC2SC(=Nc3ccc(F)cc3)NC2=O)cc1 (stereo not drawn),-2,2,8,4,-1,18
CC(C)c1ccc(S(=O)(=O)/N=C2/C=CC(=O)c3ccccc32)cc1,0,4,-7,74*,x,16
Cc1cccc(/N=C/c2c(O)ccc3oc4c(c23)CCCC4)n1,-1,6,0,91*,13,21
CCOc1[nH]n(-c2ccccc2)c(=O)c1C=Nc1ccc(C)cc1,-2,-1,2,-5,-5,77*
Cn1c(SCC(=O)Nc2ccc3[nH]c(=O)[nH]c3c2)nnc1-c1ccc(F)cc1,1,x,x,x,5,-1
O=C(Oc1c(CN2CCOCC2)cc(Cl)c2cccnc12)c1ccccc1Cl,4,-3,-11,100*,4,-5
Cc1ccn2cc(-c3ccc(Br)cc3)nc2c1,2,x,x,x,1,55
CCOc1ccccc1/C=N/NC(=O)c1cccc(S(=O)(=O)N2CCOCC2)c1,-2,0,3,0,-10,11
CCn1cnc2sc(C(=O)Oc3cccc(C)c3)c(C)c2c1=O,2,5,-1,41,-10,-20
C(=N\NC1=Nc2cccc3cccc1c23)/c1ccccn1,2,2,-11,100*,-19,66
COc1ccc(C(=O)COc2ccccc2N2C(=O)C3C4C=CC(C4)C3C2=O)cc1 (stereo not drawn),-1,-7,7,3,-3,-10

# High-throughput results as filed in PubChem BioAssay.
